Measured values reported in ChEMBL document CHEMBL1255324, “Absence of amphotericin B-tolerant persister cells in biofilms of some Candida species” (2008).
In brackets after ≈: the same amount, converted by molar mass. Activity calls are given as the source filed them. No cut-off for these calls is given here.

Key:
Pichia kudriavzevii [1] = assay: Antifungal activity against Candida krusei Glasgow exponential-phase planktonic cell assessed as cell killing at 5 ug/ml after 24 hrs; assay type: functional, organism-based
Outline: (§1)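 Planktonic cells grown at 37°C with shaking in YNB/50 mM glucose. Exponential phase was 8 h for C. krusei, C. albicans and C. tropicalis, 11 h for C. parapsilosis and 18 h for C. glabrata; stationary phase was 48 h. Washed cells at ~10^7 cells ml−1 got amphotericin B (5–100 μg ml−1) in MOPS-buffered (pH 7) YNB glucose, 24 h at 37°C. Viable counts by plating. Two experiments in duplicate.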

Candida parapsilosis [2] = assay: Antifungal activity against Candida parapsilosis AAHB 4479 exponential-phase planktonic cell assessed as cell killing after 24 hrs; assay type: functional, organism-based; outline: as §1
Pichia kudriavzevii [3] = assay: Antifungal activity against Candida krusei Glasgow stationary-phase planktonic cell assessed as cell killing after 24 hrs; assay type: functional, organism-based; outline: as §1
Nakaseomyces glabratus = assay: Antifungal activity against Candida glabrata AAHB 12 exponential-phase planktonic cell assessed as cell killing at 5 ug/ml after 24 hrs; assay type: functional, organism-based; outline: as §1
Candida albicans [4] = assay: Antifungal activity against Candida albicans SC5314 exponential/stationary phase planktonic cell assessed as cell killing at 100 ug/ml after 24 hrs; assay type: functional, organism-based; outline: as §1
Candida albicans [5] = assay: Antifungal activity against Candida albicans SC5314 biofilm persisters at 100 ug/ml after 24 hrs; assay type: functional, organism-based
Outline: (§2)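 PVC discs (0.8 cm) seeded with washed YNB/50 mM glucose-grown cells (OD520 0.8), adhered 1 h at 37°C, washed, and grown 48 h at 37°C in medium. Biofilms exposed 24 h at 37°C to amphotericin B (5–100 μg ml−1) in YNB glucose buffered to pH 7 with 0.165 M MOPS; drug-free controls. Cells scraped, vortexed, PBS-washed, viable counts on YNB/200 mM glucose agar. Two experiments in duplicate.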

Candida albicans [6] = assay: Antifungal activity against Candida albicans GDH 2346; assay type: functional
Candida albicans [7] = assay: Antifungal activity against Candida albicans GDH 2346 stationary phase planktonic cell assessed as cell killing at 5 ug/ml after 24 hrs; assay type: functional, organism-based; outline: as §1
Candida albicans [8] = assay: Antifungal activity against Candida albicans SC5314 biofilm assessed as cell killing at 100 ug/ml after 24 hrs; assay type: functional, organism-based; outline: as §2
Candida albicans [9] = assay: Antifungal activity against Candida albicans SC5314 exponential/stationary phase planktonic cell assessed as persisters at 100 ug/ml after 24 hrs; assay type: functional, organism-based; outline: as §1
Candida albicans [10] = assay: Antifungal activity against Candida albicans GDH 2346 Biofilm assessed as resistant isolate at 100 ug/ml after 24 hrs; assay type: functional
Outline: (§3)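 Biofilms formed on 0.8 cm PVC discs. Standardized YNB/50 mM glucose-grown cells (OD520 0.8) adhered 1 h at 37°C, then grew 48 h at 37°C. Mature biofilms were exposed 24 h at 37°C to amphotericin B 5–100 μg ml−1 in YNB glucose buffered to pH 7 with 0.165 M MOPS; drug-free controls. Cells were scraped and vortexed off, washed in PBS, then viable counts were made by serial dilution and plating on YNB/200 mM glucose agar. Two independent experiments, each in duplicate.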

Candida parapsilosis [11] = assay: Antifungal activity against Candida parapsilosis AAHB 4479 stationary-phase planktonic cell assessed as cell killing after 24 hrs; assay type: functional, organism-based; outline: as §1
Pichia kudriavzevii [12] = assay: Antifungal activity against Candida krusei Glasgow Biofilm assessed as resistant isolates after 24 hrs; assay type: functional; outline: as §3
Candida parapsilosis [13] = assay: Antifungal activity against Candida parapsilosis AAHB 4479 Biofilm assessed as resistant isolates after 24 hrs; assay type: functional; outline: as §3
Candida tropicalis [14] = assay: Antifungal activity against Candida tropicalis AAHB 73 stationary-phase planktonic cell assessed as cell killing after 24 hrs; assay type: functional, organism-based; outline: as §1
Candida tropicalis [15] = assay: Antifungal activity against Candida tropicalis AAHB 73 exponential-phase planktonic cell assessed as cell killing at 5 ug/ml after 24 hrs; assay type: functional, organism-based; outline: as §1
Candida albicans [16] = assay: Antifungal activity against Candida albicans GDH 2346 exponential phase planktonic cell assessed as cell killing at 5 ug/ml after 24 hrs; assay type: functional, organism-based; outline: as §1

## C[C@@H]1[C@H](O)[C@@H](C)/C=C/C=C/C=C/C=C/C=C/C=C/C=C/[C@H](O[C@@H]2O[C@H](C)[C@@H](O)[C@H](N)[C@@H]2O)C[C@@H]2O[C@](O)(C[C@@H](O)C[C@@H](O)[C@H](O)CC[C@@H](O)C[C@@H](O)CC(=O)O[C@H]1C)C[C@H](O)[C@H]2C(=O)O [AMPHOTERICIN B]
Pichia kudriavzevii [1]
  Activity: Active
Candida parapsilosis [2]
  Activity: inactive
Pichia kudriavzevii [3]
  Activity: inactive
Nakaseomyces glabratus
  Activity: Active
Candida albicans [4]
  Activity: Active
Candida albicans [5]
  Activity: Active
Candida albicans [6]
  MIC: 1.3 µg/mL (≈ 1.41 µM)
Candida albicans [7]
  Activity: Active
Candida albicans [8]
  Activity: Active
Candida albicans [9]
  Activity: Active
Candida albicans [10]
  Activity: 0.01%
Candida parapsilosis [11]
  Activity: inactive
Pichia kudriavzevii [12]
  Activity: 0.001%
Candida parapsilosis [13]
  Activity: 0.07%
Candida tropicalis [14]
  Activity: inactive
Candida tropicalis [15]
  Activity: Active
Candida albicans [16]
  Activity: Active
